From the EternaBench riboswitch data

System: MS2 coat protein
Assay: apparent Kd, MS2 coat protein; higher = weaker binding; RNA-MaP array; FMN 200 µM where present
In short: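 Apparent Kd: the median of filtered binding-curve fits from single clusters. Designs were transcribed on Illumina sequencing-chip clusters by stalled E. coli RNA polymerase and titrated with SNAP-549-labelled MS2 coat protein from 0.7 or 1.5 nM, doubling to 3 µM, in 100 mM Tris-HCl pH 7.5, 80 mM KCl, 4 mM MgCl2, BSA, DTT, yeast tRNA and Tween-20. Each series ran without and then with constant ligand, and green signal was normalised to red-channel RNA signal and control-cluster median Fmax.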

[1] = designed as: OFF switch for flavin mononucleotide, no ligand
[2] = ligand present: flavin mononucleotide, designed as: OFF switch for flavin mononucleotide
[3] = designed as: ON switch for flavin mononucleotide, no ligand
[4] = ligand present: flavin mononucleotide, designed as: ON switch for flavin mononucleotide

ACUUUACGAGGAUAUACUGUCGGGCCUCGGGCAUACAUACGACAUGAGGAUCACCCAUGUAGAAGGCGUUUACU
apparent Kd [1]: 33.6 nM | apparent Kd [2]: 61.1 nM

GUAGUGCUCAUAGGAUAUCGGGAACGACUUAGACAGGUCGUACAUGAGGAUCACCCAUGUAAAGUCGAGAAGGGUGAUCACGCC
apparent Kd [3]: 592 nM | apparent Kd [4]: 160 nM

CUUUCGUGAGGAUAUCAGUAGUAAAAAUAUAAAAUUACUACUGAGAAGGCACAUGAGGAUCACCCAUGUUCCUC
apparent Kd [1]: 26 nM | apparent Kd [2]: 150 nM

CAAGGUACCCAAGGAUAUCCUCACAUGAGGAUCACCCAUGUGUCAGCAAAAGGAGAAGGUGGGUGAAGCUGUCUGCACGCCAAG
apparent Kd [3]: 53.3 nM | apparent Kd [4]: 4.53 nM

AGUUAUUCAGGAUAUGGUGUGUUAUACAUGAGGAUCACCCAUGUAGAUCCUGGUUAGGCCUCAGAAGGGAAUGUUC
apparent Kd [1]: 182 nM | apparent Kd [2]: 183 nM

AGACGGAGCUGAGGAUAUUACAUGAGGAUCACCCAUGUAAGUCUCCAGGAAACUGGAGACAAAUGUAAGAAGGCAGCUCCGUCA
apparent Kd [1]: 19.3 nM | apparent Kd [2]: 29.5 nM

ACCUCGUCAGGAUAUCCUAUUAAUUGUUUCAUAUUUACUAUGGAGAAGGGACAUGAGGAUCACCCAUGUUGGUC
apparent Kd [1]: 53.3 nM | apparent Kd [2]: 57.8 nM

UUACUAUUGGAGAAGGGUCGAUCAUAUAGAAUGACAGGAUAUCCAACAUGAGGAUCACCCAUGUUUCACCCAUAUGAGGAUCAC
apparent Kd [1]: 102 nM | apparent Kd [2]: 31 nM

UUGAGGUCAGGAUAUGCAUGGCGGGACUUGCGUCGUGGCGUGGAGAAGGGACAUGAGGAUCACCCAUGUGGAGU
apparent Kd [1]: 93.1 nM | apparent Kd [2]: 53.4 nM

CGUUUUCACAUUUUAGUGUUUUAUACAGAAGGCCAUACACAUGAGGAUCACCCAUGUCAGGAAUUGGAGGAUAUGUUAUUGACG
apparent Kd [3]: 5.92 nM | apparent Kd [4]: 4.85 nM

CUGAUGUUAGGAUAUCAGGCGCCCGCCACUAGCAGGGCGCAUGAGAAGGGACAUGAGGAUCACCCAUGUAGUAA
apparent Kd [1]: 31.6 nM | apparent Kd [2]: 54.5 nM

GUAGCAUACCGAGGAUAUUCAUAUAAUACAUGAGGAUCACCCAUGUUAUAUAGGCGAAAGCCUUGGGAGAAGGCGGAAUGCUAC
apparent Kd [4]: 10.8 nM

UUAUAUAGAGUGAGGAUAUGCUGGUCCUUGGAUCAGCAGAAGGCACAUGAGGAUCACCCAUGUAAAAUAAUAUU
apparent Kd [1]: 24.2 nM | apparent Kd [2]: 41.1 nM

ACAUGAGGAUCACCCAUGUUUUUUGGGUACUCUUGAUACAGCAAGGAUAUGCAUUAUUUAUGUACGCAGAAGGUGCAUUACGUC
apparent Kd [1]: 920 nM | apparent Kd [2]: 853 nM

AAUUAUAGGUAGAAGGUACUGACUUAUGUGUUGUAAGGAUAUACCAAAUUAUUAGAUCUCAAGUUACAUGAGGAUCACCCAUGU
apparent Kd [3]: 9.18 nM | apparent Kd [4]: 7.97 nM

AGUUACAUGAGGAUCACCCAUGUGUAUAGGGCAACCUAUAGACAGGAUAUCCGGCAUGCGGCCUAGGAGAAGGGUCAAAGAAGA
apparent Kd [3]: 91.5 nM | apparent Kd [4]: 429 nM

ACCGACACUUACAUGAGGAUCACCCAUGUGUGUAAUCGGACACAGGAUAUCCAUGGUAAGUAUCGGGAGAAGGGUGGAAAGAAA
apparent Kd [3]: 88.9 nM | apparent Kd [4]: 233 nM

UACCGCGACAACACGGUAUCACAUGAGGAUCACCCAUGUUCACAGGAUAUGCGAUAGCCAACGAAGCAGAAGGGUGAUUACUUA
apparent Kd [3]: 37.3 nM | apparent Kd [4]: 263 nM

GAAGCACAUGAGGAUCACCCAUGUAAGGAUAUAUUUCUGGUCCGGCCGGACCAGUACCGUAGAAGGUAUGUAAA
apparent Kd [1]: 13.5 nM | apparent Kd [2]: 13.9 nM

GGUACUCAAAGAGUACCAAUAUGAACAUGAGGAUCACCCAUGUAGGAUAUGCUACUCAAAGAGUAGCAGAAGGAUAUGUGUCUA
apparent Kd [1]: 19.6 nM | apparent Kd [2]: 21.2 nM

GCUGCAUAGGCAGGAUAUGCAAUAAUUCGAAUAAAAUAUAACGAAUUAACAUGAGGAUCACCCAUGUAGAAGGGCCUGUGCAGU
apparent Kd [1]: 18.4 nM | apparent Kd [2]: 16 nM

CUUCUGUGAGGAUAUGUUAGCUCCCAGAAUGUCGCUGGGAGACAGAAGGCACAUGAGGAUCACCCAUGUGGGCG
apparent Kd [1]: 35.2 nM | apparent Kd [2]: 175 nM

UUAUUCUAUAUAGGAUAUUGAUGUAAUUUAUUUCAAGAAGGAUAUACAUGAGGAUCACCCAUGUUGGAUAGGGUUAGUUUGUUU
apparent Kd [3]: 81.1 nM | apparent Kd [4]: 91.1 nM

UUGCGGUCAGGAUAUGCAUGGCGGGACUUGCGUCGUGGCGUGGAGAAGGGACAUGAGGAUCACCCAUGUGGAGG
apparent Kd [1]: 97.1 nM | apparent Kd [2]: 99.3 nM

ACAUGAGGAUCACCCAUGUUCACAUAGGAUAUUGAUUAUAUUGGUUUUAGAAUAGUAAUUAACCUCAAGAAGGAUGCCUGAUCU
apparent Kd [3]: 12.5 nM | apparent Kd [4]: 10.9 nM

CUAUUUAAGCAGAAGGCGUGGGAGAGAUUCACACGAGGAUAUGCGAUAACGGCGUAUGACAUGAGGAUCACCCAUGUACGUGCG
apparent Kd [3]: 5.83 nM | apparent Kd [4]: 4.91 nM

CUUUUUUGAGGAUAUUAGUAGUAAAUAAAUAAAAUUACUACUGAGAAGGCACAUGAGGAUCACCCAUGUUCCUC
apparent Kd [1]: 16.3 nM | apparent Kd [2]: 26.9 nM

GAGUGGAAGGCCGCUACAUGAGGAUCACCCAUGUGCUAAGCACAGGAUAUCGCGCUGGCCCGGCGCGAGAAGGGUGACGGCCUU
apparent Kd [3]: 737 nM | apparent Kd [4]: 283 nM

GAAGUUCUCCAGAAGGCACAUGAGGAUCACCCAUGUAAAAGAGCCUUAAUGUGAGGAUAUGGAAGCUGCUUCAUAGAUGACAUA
apparent Kd [1]: 6.61 nM | apparent Kd [2]: 26.5 nM

UAGCAGUAGGGAGGAUAUGCGAAAGGAAGGCCCGCAGAAGGCCUUACAUGAGGAUCACCCAUGUAGGAUGCCUGGGUGGUGCCC
apparent Kd [1]: 13.8 nM | apparent Kd [2]: 20.3 nM

UUACUCAUGUAAGGAUAUGCAGCCGUUUCGGUUGCAGAAGGUACUAUAAUACAUGAGGAUCACCCAUGUCUUUUUAAUUUUUAC
apparent Kd [3]: 67.9 nM | apparent Kd [4]: 31.2 nM

CUUUUAUAAUAGAAGGUAGACUUUAAGUGGAUCACCCAUGUGUUGGUACUAAGGAUAUGUAGUAACAUGAGGAUCACCCAUGUU
apparent Kd [3]: 20.5 nM | apparent Kd [4]: 16.9 nM

UAUGGUUAAGUCAGGAUAUACGUGCAGAUAUCUGAGUAGAAGGGACAUGAGGAUCACCCAUGUAUGGUAGUGUU
apparent Kd [1]: 79.9 nM | apparent Kd [2]: 132 nM

AGUCGGCGAGGAUAUACAUGAGGAUCACCCAUGUAUGAUCCUAGACCUGUAGGUCCAUGUAGAAGGCGCUGACA
apparent Kd [1]: 63.6 nM | apparent Kd [2]: 29.1 nM

AUGGUACAUGAGGAUCACCCAUGUCAGGAUAUCGGCUGUGACGUGAAAAGAGUGUUAGCGAGAAGGGACUGCAA
apparent Kd [1]: 37.3 nM | apparent Kd [2]: 43.1 nM

GAAUACCUAGGAUAUACAUGAGGAUCACCCAUGUCAGUAGACUGGGUAAAGUCUCUCAGUAGAAGGAGGACCCG
apparent Kd [1]: 109 nM | apparent Kd [2]: 97.8 nM

AGCCCUAAUGUCAGGAUAUGCAUCCUUAAUGGACGGCAGAAGGGACAUGAGGAUCACCCAUGUAAAUAGAAAUU
apparent Kd [1]: 34.8 nM | apparent Kd [2]: 146 nM

ACAGAGGCUGACAUGAGGAUCACCCAUGUUAGAUUGUUAUGUCAGGAUAUUAUCUGGCAACCAGAUAAGAAGGGACCCUCUGUG
apparent Kd [3]: 31.2 nM | apparent Kd [4]: 8.45 nM

ACAUUAGUACCACAUGUAUUACAUGAGGAUCACCCAUGUUACUAGGAUAUGUAUUAGAAUUUACAACAGAAGGAGUUAUUAUGU
apparent Kd [1]: 17.2 nM | apparent Kd [2]: 17.1 nM

ACAUAAAUUCGAGGAUAUCGGUGAUAUAAUUUACGAGAAGGCGAUAAUUGUUAUAAACUUAUAGACAUGAGGAUCACCCAUGUA
apparent Kd [3]: 32.1 nM | apparent Kd [4]: 31.9 nM

GUCUCGUCAGGAUAUGACGCUACAUUUUCUUUUUAGAAGAGUCAGAAGGGACAUGAGGAUCACCCAUGUGAUUC
apparent Kd [1]: 430 nM | apparent Kd [2]: 596 nM

UGUAUGGACAGAGGAUAUACGGAUAGGAUCUACUAUCUUUCUCAAAUAACAUGAGGAUCACCCAUGUAGAAGGCUGUCCAUACU
apparent Kd [1]: 22.4 nM | apparent Kd [2]: 136 nM

GACAAACAUGAGGAUCACCCAUGUUCAAACGAACAAGGAUAUGUGUGGAAACCGUACUAUACAGAAGGUGUCUGUC
apparent Kd [3]: 36.5 nM | apparent Kd [4]: 37.7 nM

GGUGCGUAUGUGAGGAUAUGCUGGUCCUUGGAUCAGCAGAAGGCACAUGAGGAUCACCCAUGUGGUGUCGUCCC
apparent Kd [1]: 426 nM | apparent Kd [2]: 21.1 nM

UCUUACUGAGGAUAUACUUAGAUUUACAUGAGGAUCACCCAUGUUCCUCUAUGUAUAUAUGUAGAAGGCAGAAGUU
apparent Kd [1]: 25.4 nM | apparent Kd [2]: 158 nM

AUGAGAAAAGCAGGAUAUCUAUUGUCUCAGAAACAUGAGGAUCACCCAUGUAGAGAAGGGCUAAGACUGACUCUUCGGAGUUGA
apparent Kd [1]: 10.6 nM | apparent Kd [2]: 9.46 nM

AAAACAUGAGGAUCACCCAUGUAAAGAACGGUUAAUAGAAGUGAGGAUAUACUAAAUUUUAGGUAGUAGAAGGCACUGGGUACA
apparent Kd [3]: 21.5 nM | apparent Kd [4]: 22.5 nM

AAUCCACAUGAGGAUCACCCAUGUGAGGAUAUGAUACUAUGUACUUCGGUACAUAGUAUCAGAAGGCACAUAAA
apparent Kd [1]: 24.1 nM | apparent Kd [2]: 81 nM

GGUACCAACACAGGAUAUGCAAUCCUUUGGGUUGCAGAAGGGUGAAAACAUGAGGAUCACCCAUGUGGUACCGGGCGUGAGCCC
apparent Kd [3]: 473 nM | apparent Kd [4]: 39.8 nM

GGAGCACACAUUAACAUGAGGAUCACCCAUGUCAAAGGACAUGAGGAUAUGGAUCCGAAAAGGAUCCAGAAGGCAUGGUGCUCC
apparent Kd [3]: 173 nM | apparent Kd [4]: 11.1 nM

GCGUGUCGUGUAGGAUAUGACACAGGAAACUGGUCAGAAGGACAUGAGGAUCACCCAUGUAAAAUGUUCAAGAAUAACGCAUGC
apparent Kd [1]: 27.8 nM | apparent Kd [2]: 39.2 nM

GGAUGACAAAGUCAUCCUUAACGAACAUGAGGAUCACCCAUGUAGGAUAUGCUACUGAAACAGUAGCAGAAGGACAUGUGUCUU
apparent Kd [1]: 29.7 nM | apparent Kd [2]: 130 nM

UGAUAGGACAGAGGAUAUACCGAUAGGAGAUACUAUCGACUAGUCCUCACAUGAGGAUCACCCAUGUAGAAGGCUGUCCUAUCU
apparent Kd [1]: 22.8 nM | apparent Kd [2]: 269 nM

UCUUAAUUGAUCCUAUUUACCAACAUGAGGAUCACCCAUGUGCAGGAUAUGCUAAAGAUAGAUAAGCAGAAGGGCAUUUACCGC
apparent Kd [1]: 213 nM | apparent Kd [2]: 484 nM

AAUCCACAUGAGGAUCACCCAUGUCAGGAUAUGAACGGUCUGGCACCGUGGGUUCCUGUUGACCGUCAGAAGGGACAAGGGCCC
apparent Kd [1]: 5.69 nM | apparent Kd [2]: 7.72 nM
